Converted amounts (≈) assume the structure as drawn.

This is an account of results in ChEMBL document CHEMBL1143542, “Structure-activity relationships of bivalent aminoglycosides and evaluation of their microbiological activities” (2005).

Assay [1] relates to Pseudomonas aeruginosa. In words: Susceptibility testing against Pseudomonas aeruginosa PAE_NUH17; R=Resistant. Format: functional, organism-based. The procedure, abridged: (§1)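 Disk diffusion susceptibility profiling of P. aeruginosa reference and clinical isolates against empirically used antipseudomonal antibiotics. Each isolate was categorised as susceptible, intermediate or resistant.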

Assay [2] has as its system Pseudomonas aeruginosa. Put plainly: Susceptibility testing against Pseudomonas aeruginosa PAE_NUH24; R=Resistant. It counts as functional, organism-based. Put shortly: as §1
Assay [3] relates to Pseudomonas aeruginosa. Put plainly: Susceptibility testing against Pseudomonas aeruginosa PAE_NUH19; R=Resistant. It counts as functional, organism-based. The procedure, abridged: as §1
Assay [4] deals with Pseudomonas aeruginosa. Put plainly: Susceptibility testing against Pseudomonas aeruginosa PAE_NUH05; R=Resistant. Format: functional, organism-based. Put shortly:
as §1

Assay [5] has as its system Pseudomonas aeruginosa. In words: Susceptibility testing against Pseudomonas aeruginosa PAE_NUH20; R=Resistant. It counts as functional, organism-based. The procedure, abridged:
as §1

The subject of assay [6] is Pseudomonas aeruginosa. Put plainly: Susceptibility testing against Pseudomonas aeruginosa PAE_NUH01; R=Resistant. Format: functional, organism-based. Put shortly: as §1
For assay [7], the system named is Pseudomonas aeruginosa. Put plainly: Susceptibility testing against Pseudomonas aeruginosa PAE_NUH23; R=Resistant. Format: functional, organism-based. Put shortly:
as §1

Assay [8] concerns Pseudomonas aeruginosa. Put plainly: Susceptibility testing against Pseudomonas aeruginosa PAE_NUH03; R=Resistant. Format: functional, organism-based. Put shortly:
as §1

Assay [9] relates to Pseudomonas aeruginosa. In words: Susceptibility testing against Pseudomonas aeruginosa PAE_NUH04; R=Resistant. It counts as functional, organism-based. Put shortly: as §1
For assay [10], the system named is Pseudomonas aeruginosa. In words: Susceptibility testing against Pseudomonas aeruginosa PAE_NUH07; R=Resistant. Format: functional, organism-based. The procedure, abridged: as §1
In assay [11] the test system is Pseudomonas aeruginosa. In words: Susceptibility testing against Pseudomonas aeruginosa PAE_NUH06; R=Resistant. Format: functional, organism-based. Put shortly: as §1
The subject of assay [12] is Pseudomonas aeruginosa. Put plainly: Susceptibility testing against Pseudomonas aeruginosa ATCC 27853; S=Susceptible. Format: functional, organism-based. The procedure, abridged:
(§2)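 Disk diffusion susceptibility profiling against a panel of empirically used antipseudomonal antibiotics. Each strain was categorised as susceptible (S) or intermediate (I).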

Assay [13] deals with Pseudomonas aeruginosa. In words: Susceptibility testing against Pseudomonas aeruginosa PAE_NUH18; R=Resistant. It counts as functional, organism-based. The procedure, abridged:
as §1

For assay [14], the system named is Pseudomonas aeruginosa. Put plainly: Susceptibility testing against Pseudomonas aeruginosa PAE_NUH21; I=Intermediate. Format: functional, organism-based. The procedure, abridged: as §2
The test system of assay [15] is Pseudomonas aeruginosa. In words: Susceptibility testing against Pseudomonas aeruginosa PAE_NUH25; R=Resistant. It counts as functional, organism-based. The procedure, abridged: as §1
The subject of assay [16] is Pseudomonas aeruginosa. Put plainly: Susceptibility testing against Pseudomonas aeruginosa PAE_NUH22; R=Resistant. Format: functional, organism-based. Put shortly: as §1
In assay [17] the test system is Pseudomonas aeruginosa. In words: Susceptibility testing against Pseudomonas aeruginosa PAE_NUH02; R=Resistant. It counts as functional, organism-based. The procedure, abridged:
as §1

For another assay, the system named is Escherichia coli. In words: In vitro minimum inhibitory concentration against Escherichia coli ATCC 25922. Format: functional. Put shortly:
(§3)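 Broth microdilution following CLSI M100-S12. Stocks were 10 mg/mL in water, diluted in Mueller–Hinton broth to a top level of 128, then serially 2-fold in plates. Bacteria in cation-adjusted Mueller–Hinton broth were mixed 1:1 with drug and incubated 16–20 h at 35 °C. MIC was the lowest concentration with no visible growth. Run in duplicate with no-antibiotic and no-inoculum (sterility) controls.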

In assay [18] the test system is Pseudomonas aeruginosa. Put plainly: Minimum inhibitory concentration against Pseudomonas aeruginosa PAE_NUH21. Format: functional. The procedure, abridged:
as §3

The test system of assay [19] is Pseudomonas aeruginosa. In words: Minimum inhibitory concentration against Pseudomonas aeruginosa PAE_NUH07. It counts as functional. Put shortly:
as §3

In assay [20] the test system is Pseudomonas aeruginosa. In words: Minimum inhibitory concentration against Pseudomonas aeruginosa PAE_NUH24. Format: functional. Put shortly:
as §3

In assay [21] the test system is Pseudomonas aeruginosa. Put plainly: Minimum inhibitory concentration against Pseudomonas aeruginosa PAE_NUH06. It counts as functional. The procedure, abridged:
as §3

For assay [22], the system named is Pseudomonas aeruginosa. In words: Minimum inhibitory concentration against Pseudomonas aeruginosa PAE_NUH17. It counts as functional. Put shortly: as §3
Assay [23] has as its system Pseudomonas aeruginosa. In words: Minimum inhibitory concentration against Pseudomonas aeruginosa PAE_NUH02. Format: functional. The procedure, abridged:
as §3

The test system of another assay is Enterococcus faecalis. Put plainly: In vitro minimum inhibitory concentration against Enterococcus faecalis 29212. Format: functional. Put shortly: as §3
Assay [24] relates to Pseudomonas aeruginosa. Put plainly: In vitro minimum inhibitory concentration against Pseudomonas aeruginosa ATCC 27853. It counts as functional. Put shortly: as §3
Assay [25] concerns Pseudomonas aeruginosa. Put plainly: Minimum inhibitory concentration against Pseudomonas aeruginosa ATCC 27853. It counts as functional. The procedure, abridged:
as §3

In assay [26] the test system is Pseudomonas aeruginosa. In words: Minimum inhibitory concentration against Pseudomonas aeruginosa PAE_NUH01. Format: functional. Put shortly: as §3
Assay [27] concerns Pseudomonas aeruginosa. In words: Minimum inhibitory concentration against Pseudomonas aeruginosa PAE_NUH03. It counts as functional. The procedure, abridged:
as §3

Assay [28] deals with Pseudomonas aeruginosa. Put plainly: Minimum inhibitory concentration against Pseudomonas aeruginosa PAE_NUH04. Format: functional. Put shortly:
as §3

The test system of assay [29] is Pseudomonas aeruginosa. In words: Minimum inhibitory concentration against Pseudomonas aeruginosa PAE_NUH23. It counts as functional. The procedure, abridged: as §3
The test system of assay [30] is Staphylococcus aureus. In words: In vitro minimum inhibitory concentration against Staphylococcus aureus MRSA 3359. Format: functional. The procedure, abridged: as §3
Assay [31] deals with Pseudomonas aeruginosa. In words: Minimum inhibitory concentration against Pseudomonas aeruginosa PAE_NUH18. Format: functional. The procedure, abridged:
as §3

Assay [32] concerns Staphylococcus aureus. Put plainly: In vitro minimum inhibitory concentration against Staphylococcus aureus ATCC 29213. It counts as functional. Put shortly:
as §3

For assay [33], the system named is Pseudomonas aeruginosa. Put plainly: Minimum inhibitory concentration against Pseudomonas aeruginosa PAE_NUH22. It counts as functional. Put shortly: as §3
For assay [34], the system named is Pseudomonas aeruginosa. Put plainly: Minimum inhibitory concentration against Pseudomonas aeruginosa PAE_NUH25. It counts as functional. Put shortly:
as §3

Assay [35] relates to Pseudomonas aeruginosa. Put plainly: Minimum inhibitory concentration against Pseudomonas aeruginosa PAE_NUH19. It counts as functional. Put shortly:
as §3

Assay [36] deals with Pseudomonas aeruginosa. Put plainly: In vitro minimum inhibitory concentration against Pseudomonas aeruginosa PAO-1. It counts as functional. The procedure, abridged:
as §3

The test system of assay [37] is Pseudomonas aeruginosa. Put plainly: Minimum inhibitory concentration against Pseudomonas aeruginosa PAE_NUH05. Format: functional. Put shortly:
as §3

Assay [38] deals with Pseudomonas aeruginosa. In words: Minimum inhibitory concentration against Pseudomonas aeruginosa PAE_NUH20. It counts as functional. Put shortly:
as §3

Regarding `CN(C)[C@@H]1C(O)=C(C(N)=O)C(=O)[C@@]2(O)C(O)=C3C(=O)c4c(O)cccc4[C@@](C)(O)[C@H]3C[C@@H]12`, the Activity entry in the assay with Pseudomonas aeruginosa [1], in the assay with Pseudomonas aeruginosa [2], in the assay with Pseudomonas aeruginosa [3], with Pseudomonas aeruginosa [4], with Pseudomonas aeruginosa [5] and in the assay on Pseudomonas aeruginosa [6] was “Resistant” throughout. Also, the Activity result in the assay on Pseudomonas aeruginosa [7] is “Resistant”; in the assay on Pseudomonas aeruginosa [8], “Resistant”; in the assay on Pseudomonas aeruginosa [9] it was “Resistant”; in the assay with Pseudomonas aeruginosa [10], “Resistant”; in the assay with Pseudomonas aeruginosa [11] it was “Resistant”; with Pseudomonas aeruginosa [12], “Susceptible”. Also, the Activity entry in the assay with Pseudomonas aeruginosa [13] is on record as “Resistant”; with Pseudomonas aeruginosa [14], “Partial resistance”; in the assay on Pseudomonas aeruginosa [15] it was “Resistant”; with Pseudomonas aeruginosa [16], “Resistant”; in the assay on Pseudomonas aeruginosa [17] it was “Resistant”.

For the compound `CN(CCCCN(C)C[C@@H](O)CO[C@@H]1[C@@H](O)[C@H](N)C[C@H](N)[C@H]1O[C@H]1O[C@H](CN)[C@@H](O)[C@H](O)[C@H]1N)C[C@@H](O)CO[C@@H]1[C@@H](O)[C@H](N)C[C@H](N)[C@H]1O[C@H]1O[C@H](CN)[C@@H](O)[C@H](O)[C@H]1N`, the MIC with Escherichia coli is 4 µg/mL (≈ 4.58 µM); against Pseudomonas aeruginosa [18] it was 16 µg/mL (≈ 18.3 µM); against Pseudomonas aeruginosa [19], 6.3 µg/mL (≈ 7.22 µM); against Pseudomonas aeruginosa [20] it was 32 µg/mL (≈ 36.7 µM); in the assay with Pseudomonas aeruginosa [21] it was 12.5 µg/mL (≈ 14.3 µM); in the assay on Pseudomonas aeruginosa [22] it was above 32 µg/mL. The MIC is 6.3 µg/mL (≈ 7.22 µM) against Pseudomonas aeruginosa [23]; above 50 µg/mL against Enterococcus faecalis; 8 µg/mL (≈ 9.16 µM) in the assay with Pseudomonas aeruginosa [24]; 8 µg/mL (≈ 9.16 µM) in the assay with Pseudomonas aeruginosa [25]; 12.5 µg/mL (≈ 14.3 µM) with Pseudomonas aeruginosa [26]; 6.3 µg/mL (≈ 7.22 µM) against Pseudomonas aeruginosa [27]. The MIC was 6.3 µg/mL (≈ 7.22 µM) with Pseudomonas aeruginosa [28]; above 32 µg/mL against Pseudomonas aeruginosa [29]; 16 µg/mL (≈ 18.3 µM) in the assay with Staphylococcus aureus [30]; 16 µg/mL (≈ 18.3 µM) against Pseudomonas aeruginosa [31]; 1 µg/mL (≈ 1.15 µM) with Staphylococcus aureus [32]; 8 µg/mL (≈ 9.16 µM) against Pseudomonas aeruginosa [33]. The MIC came to 8 µg/mL (≈ 9.16 µM) in the assay with Pseudomonas aeruginosa [34]; 16 µg/mL (≈ 18.3 µM) against Pseudomonas aeruginosa [35]; 8 µg/mL (≈ 9.16 µM) in the assay on Pseudomonas aeruginosa [36]; 6.3 µg/mL (≈ 7.22 µM) in the assay with Pseudomonas aeruginosa [37]; 16 µg/mL (≈ 18.3 µM) in the assay on Pseudomonas aeruginosa [38].

Broadly, the MIC is the least concentration at which growth counts as inhibited. Read a low MIC as greater potency.
